{"source": "paper PMC9063861", "about": "(RSC Advances, 2019)", "key": {"[1]": {"biological_target": "Laccase from Trametes versicolor", "assay": "Kinetics of the oxidation of flavones catalyzed by laccase", "format": "biochemical", "in_short": "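Laccase from Trametes versicolor, 120 U g−1. Oxidation products were quantified by LC-MS/MS using ESI in negative mode with multiple reaction monitoring. The mobile phase was acetonitrile–0.1% formic acid (aq) at 450 μL min−1. Nitrogen served as curtain and collision gas, at 13 and 6 psi respectively.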"}, "[2]": {"biological_target": "T1, Horseradish peroxidase (HRP) (Armoracia rusticana, UniProt P00433)", "T1 sequence (P00433 31-338 limits assumed)": "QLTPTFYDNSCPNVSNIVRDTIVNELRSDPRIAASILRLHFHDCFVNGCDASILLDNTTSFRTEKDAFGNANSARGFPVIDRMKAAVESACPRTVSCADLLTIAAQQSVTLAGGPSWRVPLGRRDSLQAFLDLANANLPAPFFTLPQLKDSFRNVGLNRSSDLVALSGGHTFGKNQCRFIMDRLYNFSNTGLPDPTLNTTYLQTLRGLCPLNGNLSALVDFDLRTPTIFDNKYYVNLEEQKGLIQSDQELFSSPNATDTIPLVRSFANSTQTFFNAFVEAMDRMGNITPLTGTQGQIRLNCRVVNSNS", "assay": "Kinetics of the oxidation of flavones catalyzed by HRP", "format": "biochemical", "in_short": "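Horseradish peroxidase, >250 U mg−1. Oxidation products were quantified by LC-MS/MS using ESI in negative mode with multiple reaction monitoring. The mobile phase was acetonitrile–0.1% formic acid (aq) at 450 μL min−1. Nitrogen served as curtain and collision gas, at 13 and 6 psi respectively.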"}}, "data": [{"smiles": "O=c1c(O)c(-c2ccc(O)cc2)oc2cc(O)cc(O)c12", "note": "[compound 5, kaempferol]", "values": [{"measurement": "kinetic model of oxidation by laccase", "setting": "[1]", "value": "substrate inhibition kinetic model"}, {"measurement": "K m", "setting": "[1]; formation of the named product", "value": "8.288 ± 0.401", "unit": "mM"}, {"measurement": "Ki", "setting": "[1]; read-out: Ki (inhibitory effect on laccase)", "value": 1660, "unit": "µM"}]}, {"smiles": "O=c1cc(-c2ccc(O)cc2)oc2cc(O)cc(O)c12", "note": "[compound 1, apigenin]", "values": [{"measurement": "kinetic model of oxidation by HRP", "setting": "[2]", "value": "Hill kinetic model"}, {"measurement": "K m", "setting": "[2]; formation of the named product", "value": 0.1635, "unit": "mM"}, {"measurement": "n (Hill kinetic model)", "setting": "[2]; formation of the named product", "value": 2.944}]}, {"smiles": "O=c1c(-c2ccc(O)cc2)coc2cc(O)ccc12", "note": "[compound 10, daidzein]", "values": [{"measurement": "kinetic model of oxidation by HRP", "setting": "[2]", "value": "Hill kinetic model"}, {"measurement": "kinetic model of oxidation by laccase", "setting": "[1]", "value": "Hill-kinetic model"}]}, {"smiles": "O=C1C[C@@H](c2ccc(O)cc2)Oc2cc(O)cc(O)c21", "note": "[compound 8, naringenin]", "values": [{"measurement": "kinetic model of oxidation by HRP", "setting": "[2]", "value": "substrate inhibition kinetics"}]}, {"smiles": "O=C(/C=C/c1ccc(O)cc1)c1ccc(O)cc1O", "note": "[compound 12, isoliquiritigenin]", "values": [{"measurement": "kinetic model of oxidation by HRP", "setting": "[2]", "value": "substrate inhibition kinetics"}, {"measurement": "kinetic model of oxidation by laccase", "setting": "[1]", "value": "Hill-kinetic model"}]}]}
